Data published in ChEMBL document CHEMBL1127428, “Studies of the active conformation of a novel series of benzamide dopamine D2 agonists” (J Med Chem, 1994).
pEC50, pIC50: −log10 of the molar value. Activity calls are given as the source filed them. The rule behind the calls is not given here.

Assays:
[1] = (§1) Tested in vitro for intrinsic activity relative to quinpirole
Outline: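 Human D2 receptor (long form) expressed by transfection in GH4C1 cells. Agonism was read as inhibition of forskolin-stimulated cAMP accumulation. Intrinsic activity was the maximal response expressed relative to the maximal response of the full D2 agonist quinpirole.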

[2] = target: D(2) dopamine receptor (Homo sapiens, UniProt P14416); assay: In vitro inhibition of forskolin-stimulated cAMP accumulation in GH4C1 cells transfected with the human Dopamine D2 receptor; format: functional, cell-based, GH4-C1
Sequence of D(2) dopamine receptor (Homo sapiens, UniProt P14416) (P14416 whole entry): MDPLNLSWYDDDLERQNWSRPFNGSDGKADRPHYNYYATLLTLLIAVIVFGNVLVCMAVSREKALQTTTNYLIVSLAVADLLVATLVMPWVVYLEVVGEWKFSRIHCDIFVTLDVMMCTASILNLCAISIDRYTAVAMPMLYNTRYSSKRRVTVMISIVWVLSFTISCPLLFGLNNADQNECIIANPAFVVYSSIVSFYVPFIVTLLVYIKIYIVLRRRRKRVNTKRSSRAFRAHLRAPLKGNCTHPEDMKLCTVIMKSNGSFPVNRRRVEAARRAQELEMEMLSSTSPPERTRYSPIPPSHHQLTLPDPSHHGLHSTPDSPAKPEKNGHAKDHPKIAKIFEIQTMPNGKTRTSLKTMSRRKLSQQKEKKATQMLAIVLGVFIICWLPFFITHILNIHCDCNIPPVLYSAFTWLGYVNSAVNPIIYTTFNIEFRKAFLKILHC

[3] = organism: Mus musculus; assay: Tested for the inhibition of Spontaneous locomotor activity; format: functional
Outline: (§2)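 Mice dosed ip, then immediately tested for 1 h of exploratory locomotion in darkened cylindrical photobeam chambers. Activity expressed as percent of vehicle-treated animals. ED50 (95% confidence range) derived from three to six doses, 6–18 animals per dose.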

[4] = as §1
Outline: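 GH4C1 cells transfected with human D2 receptor (long form); agonism read as inhibition of forskolin-stimulated cAMP accumulation. Intrinsic activity = maximal response relative to the full D2 agonist quinpirole (set at 1.0).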

[5] = target: D(2) dopamine receptor (Rattus norvegicus, UniProt P61169); assay: Binding affinity towards Dopamine D2 receptor from rat striatal membranes, using [3H]- spiperone as radioligand
Sequence of D(2) dopamine receptor (Rattus norvegicus, UniProt P61169) (P61169 whole entry): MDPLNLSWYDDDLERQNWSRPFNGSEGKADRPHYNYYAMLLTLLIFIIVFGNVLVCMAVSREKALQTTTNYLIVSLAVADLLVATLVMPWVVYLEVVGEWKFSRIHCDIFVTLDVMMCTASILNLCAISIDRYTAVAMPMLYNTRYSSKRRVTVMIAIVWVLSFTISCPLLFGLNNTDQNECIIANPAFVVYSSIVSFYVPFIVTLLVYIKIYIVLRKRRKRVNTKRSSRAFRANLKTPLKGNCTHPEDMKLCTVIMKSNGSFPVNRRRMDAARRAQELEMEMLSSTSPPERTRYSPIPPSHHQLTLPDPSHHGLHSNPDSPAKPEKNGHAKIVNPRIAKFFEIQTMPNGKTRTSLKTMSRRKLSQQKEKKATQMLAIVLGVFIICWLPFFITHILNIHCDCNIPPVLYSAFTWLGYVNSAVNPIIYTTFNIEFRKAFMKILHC
Outline: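 Displacement of [3H]spiperone (0.2 nM, final) from rat striatal membranes; nonspecific binding defined with (+)-butaclamol (1 μM). Four to six concentrations, each run in triplicate; IC50 obtained by nonlinear regression.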

[6] = test system: Mus musculus; assay: Tested for the inhibition of Spontaneous locomotor activity; Not active, ED50 > 30 mg/kg; format: functional, organism-based; parameters: dose 30 mg/kg; outline: as §2

SMILES | Intrinsic activity [1] | pEC50 [2] | ED50 [3] | Intrinsic activity [4] | pIC50 [5] | ED50 [6]
CCCN1CCC[C@@H]2Cc3n[nH]cc3C[C@H]21 (single isomer, unassigned) [QUINPIROLE] | 1 |  |  |  |  | 
O=C(N[C@H]1CC[C@H](CCN2CCN(c3ccccn3)CC2)CC1)c1ccccc1 |  | 8.31 | 0.16 mg/kg | 0.83 | 6.35 | 
O=C(N[C@@H]1CC[C@H]2C[C@H](N3CCN(c4ccccn4)CC3)CC[C@@H]2C1)c1ccccc1 |  | < 6.00 | 14.3 mg/kg |  | 5.24 | 
O=C(N[C@H]1CC[C@H]2C[C@@H](N3CCN(c4ccccn4)CC3)CC[C@@H]2C1)c1ccccc1 |  | 6.62 | 6.9 mg/kg | 0.63 | 5.96 | 
O=C(N[C@H]1CC[C@H]2C[C@H](N3CCN(c4ccccn4)CC3)CC[C@@H]2C1)c1ccccc1 |  | < 6.00 |  |  | 5.15 | inactive
O=C(N[C@@H]1CC[C@H]2C[C@@H](N3CCN(c4ccccn4)CC3)CC[C@@H]2C1)c1ccccc1 |  | 7.98 | 0.1 mg/kg | 0.98 | 7.14 | 
